Assay results from different studies.
Protocols differ between the studies behind these lines.
Target: Mitogen-activated protein kinase 15 (MAPK15, Homo sapiens, UniProt Q8TD08)
Sequence (Q8TD08 1-544, as in one of the studies): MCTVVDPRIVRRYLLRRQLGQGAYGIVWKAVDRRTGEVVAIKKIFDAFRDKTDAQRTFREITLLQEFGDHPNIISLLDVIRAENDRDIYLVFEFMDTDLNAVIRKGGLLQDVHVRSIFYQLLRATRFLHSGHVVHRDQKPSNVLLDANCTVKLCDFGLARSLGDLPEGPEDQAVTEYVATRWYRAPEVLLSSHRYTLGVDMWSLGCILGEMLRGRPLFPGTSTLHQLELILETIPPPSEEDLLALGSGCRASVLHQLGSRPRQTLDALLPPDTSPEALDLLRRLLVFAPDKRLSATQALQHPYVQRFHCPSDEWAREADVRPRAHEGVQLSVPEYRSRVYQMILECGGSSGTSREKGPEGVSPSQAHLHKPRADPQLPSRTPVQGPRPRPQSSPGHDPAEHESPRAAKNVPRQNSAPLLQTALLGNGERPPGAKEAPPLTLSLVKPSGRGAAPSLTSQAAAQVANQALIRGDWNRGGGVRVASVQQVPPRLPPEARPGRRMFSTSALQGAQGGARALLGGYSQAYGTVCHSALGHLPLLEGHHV

SMILES	effect on	mode	method	concentration	endpoint	result
N#CC1(c2ccccn2)CCN(Cc2cc(C(=O)N3CCCC3)c(=O)n3ccccc23)CC1	cell-free assay	–	competition with immobilised ligand	1 µM	remaining binding	92%
FC(F)(F)Oc1cccc(-c2cnc3ccc(-c4ccncc4)nn23)c1	enzyme activity	inhibitor	radiometric	1 µM	activity vs control	29%
C[C@@]1(Cc2ccc(C#N)cc2)C(=O)N(c2cc(Cl)cc(Cl)c2)c2ncc(C(=O)NC3(c4nc(C5CCC5)no4)CC3)n21	cell-free assay	–	competition with immobilised ligand	1 µM	remaining binding	100%
Nc1nc(Nc2ccccc2)sc1C(=O)c1c(F)cccc1F	enzyme activity	inhibitor	–	10 µM	remaining activity	14%
Cn1cnc(Br)c1C1=CN(c2ncnc3[nH]cnc23)CCS1	enzyme activity	inhibitor	radiometric	2 µM	inhibition	80.2%
Oc1cccc(-c2nc(N3CCOCC3)c3oc4ncccc4c3n2)c1	enzyme activity	inhibitor	–	10 µM	remaining activity	87%
Nc1ncnc2occ(-c3ccc(NC(=O)Nc4cc(C(F)(F)F)ccc4F)cc3)c12	cell-free assay	inhibitor	–	20 µM	remaining signal	0.1%
CC(C)(C)c1nc(-c2cccc(NS(=O)(=O)c3c(F)cccc3F)c2F)c(-c2ccnc(N)n2)s1	enzyme activity	inhibitor	radiometric	1 µM	remaining activity	80%
Cc1nccc(COC(=O)N2C[C@@H]3[C@@H](CNC(=O)c4ccc5[nH]nnc5c4)[C@@H]3C2)n1	cell-free assay	–	competition with immobilised ligand	1 µM	remaining binding	100%
Nc1nc(Nc2ccc(S(N)(=O)=O)cc2)sc1C(=O)c1ccccc1[N+](=O)[O-]	enzyme activity	inhibitor	–	0.1 µM	inhibition	73 to 75%
O=C(Nc1cnn(-c2csc(C(=O)NC3COC3)c2)c1)Nc1ccccc1Cl	enzyme activity	inhibitor	–	5 µM	remaining activity	140%
CO[C@@H](C)c1c(Nc2ccc([C@@H](N(C)C(=O)C3CCS(=O)(=O)CC3)C(F)(F)F)cc2)cnc2cc(Cl)nn12	cell-free assay	–	competition with immobilised ligand	1 µM	remaining binding	81%
FC(F)c1nc2ccccc2n1-c1nc(N2CCOCC2)nc(N2CCOCC2)n1	enzyme activity	inhibitor	–	10 µM	remaining activity	92%
Cc1sc(C(=O)NC2COC2)cc1-n1cc(NC(=O)Nc2c(F)cccc2Cl)cn1	enzyme activity	inhibitor	–	10 µM	remaining activity	103%
